Source: PubChem BioAssay (PCMD)
Yeast tox – yeast growth toxicity, wild-type and mutant, primary screen, cytotoxicity control for eIF2B function restoration project, wild-type and eIF2Bepsilon R284H mutant, A595; AID 685, 2007; growth inhibition, % at 25 µM (by protocol); S. cerevisiae wild-type growth, A595 turbidity, 16 h; 0.3% of 30,000 active;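 active means mutant and wild-type yeast strains alike exhibit over 30% growth inhibition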;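 further: 0% = untreated cell controls and 100% = YPD media blanks without cells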
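System – wild-type and eIF2Bepsilon-R284H mutant S. cerevisiae, screened separately · Measured by – absorbance at 595 nm (turbidity) · Timing – 16 h compound exposure during growth at 30 °C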
FXIa inh – human FXIa protease inhibitors, primary screen, biochemical, single compound per well | purified human FXIa, fluorogenic AMC substrate cleavage | inhibition, % at 10 µM | 0.3% of 33,000 active | AID 687, 2007;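 active means inhibition above 40% in the primary screen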;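 further: 0% = enzyme without compound and 100% = blank wells lacking enzyme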
FXIIa inh – human FXIIa protease inhibitors, primary screen, biochemical, single well; 0.2% of 33,000 active; purified human FXIIa, AMC substrate fluorescence, 2 h; Coagulation factor XII (Homo sapiens), P00748; inhibition, % at 10 µM; in the data active means inhibition above about 30%;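 further: 0% = enzyme with vehicle only and 100% = no enzyme blank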
Target sequence (P00748 20-372 limits assumed): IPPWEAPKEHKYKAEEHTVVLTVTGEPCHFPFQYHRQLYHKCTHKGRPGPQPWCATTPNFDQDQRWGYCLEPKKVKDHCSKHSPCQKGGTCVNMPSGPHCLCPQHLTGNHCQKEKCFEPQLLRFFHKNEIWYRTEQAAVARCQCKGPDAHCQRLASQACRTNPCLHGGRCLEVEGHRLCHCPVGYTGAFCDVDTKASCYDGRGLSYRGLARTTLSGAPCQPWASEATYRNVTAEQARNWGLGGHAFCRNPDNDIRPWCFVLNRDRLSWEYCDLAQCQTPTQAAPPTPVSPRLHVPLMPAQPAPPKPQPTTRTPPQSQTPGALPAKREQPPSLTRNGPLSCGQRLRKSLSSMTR
Target sequence (P00748 373-615 limits assumed): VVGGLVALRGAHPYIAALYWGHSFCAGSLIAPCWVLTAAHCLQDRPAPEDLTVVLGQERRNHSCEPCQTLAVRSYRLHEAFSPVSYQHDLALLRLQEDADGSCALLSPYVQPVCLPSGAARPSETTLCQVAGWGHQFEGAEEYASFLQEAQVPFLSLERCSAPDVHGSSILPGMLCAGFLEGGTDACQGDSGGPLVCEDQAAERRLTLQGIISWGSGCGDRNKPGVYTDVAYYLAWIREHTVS
The depositor's hits bear a star; . = no result given. The list is not random: actives were taken first. Their share in the collection is about 0.37%.

SMILES	Yeast tox	FXIa inh	FXIIa inh
Cc1ccc(OC(=O)c2ccc(Br)o2)cc1	.	8	8
O=S(=O)(c1ccc2oc3ccc(S(=O)(=O)N4CCCCC4)cc3c2c1)N1CCCCC1	.	10	7
CCCS(=O)(=O)N1CCN(S(=O)(=O)c2ccccc2)CC1	2	-11	3
CCCN(CCC)C(C(=O)Nc1cccc(OC)c1)c1ccccc1 (stereo not given)	5	105*	-18
Clc1ccccc1-c1ccc(CN2CCN(c3ccccc3)CC2)o1	-9	-11	9
COc1ccc(-c2nc(CCNC(=O)c3cccs3)cs2)cc1	.	2	4
OC(Cn1cncn1)(c1ccccc1)c1ccccc1	86*	26	7
O=S(=O)(Nc1ncn[nH]1)c1ccc(Cl)cc1	.	2	8
Cc1ccc(C(=O)n2nnc3ccccc32)cc1	.	97*	68*
O=C(CCn1c(=O)c2ccccc2n(Cc2ccccc2)c1=O)NCc1ccc2c(c1)OCO2	.	8	1
Cc1cc(/C=N/n2cnnc2)c(C)n1-c1ccccc1	13	-5	8
CCOC(=O)c1c(NC(=O)CSc2nnc(-c3ccccc3)n2CC)sc(C(C)=O)c1C	1	.	.
Cc1ccc(C2=N/C(=C\c3cccs3)C(=O)N2Nc2ccccc2)cc1	0	-6	14
CCOC(=O)Cn1c(=O)c2c(nc(Br)n2Cc2ccccc2Cl)n(C)c1=O	.	-5	3
CC1=CC(=O)C=C(C)C1=NOS(=O)(=O)c1ccccc1	77*	-6	8
COc1cccc(NC(=O)C(NCC2CCCCC2)c2ccccc2)c1 (stereo not given)	15	-1	3
O=C(COc1ccc(S(=O)(=O)NC2CCCCC2)cc1)N1CCN(c2cccc(Cl)c2)CC1	.	6	8
CCOC(=O)CC(=O)CSc1nc2ccccc2c(=O)n1-c1ccc(C(=O)NCCOC)cc1	.	-13	-11
CCCNC(=O)COc1ccc(S(=O)(=O)Nc2ccc(C)cc2)cc1	6	15	-12
O=C(COC(=O)c1ccncc1)Nc1cc(Cl)c(Cl)cc1Cl	-8	4	6
Cc1cccc(CN2CCCC(C(=O)N3CCc4ccccc4C3)C2)c1 (stereo not given)	19	5	0
O=C(O)Cc1ccc(O)c(F)c1	.	1	3
C=CCn1c(=O)c2c(nc(Br)n2Cc2ccccc2Cl)n(C)c1=O	.	46*	3
O=C(Oc1ccc2c3c(c(=O)oc2c1)CCC3)c1ccco1	.	14	54*
Cc1ccc(C(=O)NC(Cc2c[nH]c3ccccc23)C(=O)O)cc1 (stereo not given)	30	7	10
SMILES	Yeast tox	FXIa inh	FXIIa inh
CCC(Cc1ccccc1)NC(=O)CCn1cccc1 (stereo not given)	6	1	6
c1ccc(SCCOCCn2cncn2)cc1	.	-3	0
Cc1nc2ccc(-c3ccccc3)cc2o1	32*	.	.
CN(c1ccc(C(=O)Nc2ccccc2C(=O)N2CCOCC2)cc1)S(C)(=O)=O	3	-5	4
Clc1ccc2c(c1)C(N1CCNCC1)=Nc1ccccc1O2	.	-1	1
O=C(c1ccccn1)N(Cc1ccco1)C1(C(=O)NC2CCCC2)CCCCC1	7	24	-13
O=C(CN(c1ccc(F)cc1)S(=O)(=O)c1ccc2c(c1)OCCO2)Nc1ccccc1	2	11	4
Cc1cccc(NC(=O)c2snc3c(=O)[nH]cnc23)c1	-11	103*	-14
CCN(CC)CCNC(=O)C(C)c1nn(C)c(=O)c2ccccc12 (stereo not given)	.	42*	1
Cc1cccc(N2CCN(CC(=O)Nc3ccc(-n4cnnn4)cc3)CC2)c1C	2	41*	4
CCSc1nnc(NC(=O)c2ccc(Br)s2)s1	.	-5	5
CCc1nnc(N2C(=O)c3cccc4cccc(c34)C2=O)s1	14	2	7
COc1ccc(CCN(Cc2cc3cccc(C)c3[nH]c2=O)C(=O)NC2CCCCC2)cc1OC	.	-2	7
O=C(NC(C(=O)c1ccccc1)n1c(=O)cc[nH]c1=S)c1ccccc1 (stereo not given)	.	48*	4
O=C(c1cccc2ccccc12)n1nnc2ccccc21	-13	48*	27
COc1cccc(/C=C/C(=O)c2c(O)cc(C)oc2=O)c1O	34*	2	4
COCCn1c(SCC(=O)Nc2sccc2C(N)=O)nc2cc(Cl)ccc2c1=O	.	1	2
COc1cc(C(N)=O)ccc1OCc1ccccc1	.	2	4
Cc1ccc2oc(-c3ccccc3)nc2c1	.	10	4
COc1cc(S(=O)(=O)NCC2CCCO2)ccc1Br (stereo not given)	10	-2	1
Cn1c(SCC(=O)NC2CCCCC2)nnc1-c1cccc(N)c1	.	40*	-13
CCc1cccc(NC(=O)c2snc3c(=O)[nH]cnc23)c1	8	0	5
Cc1cc(C(=O)CN2C(=O)c3ccccc3C2=O)c(C)n1C1CC1	-3	.	.
O=C(O)Cn1c(SCc2cccc3ccccc23)nc2ccccc21	.	-1	4
O=C(Nc1ccccc1C(=O)N1CCOCC1)c1ccc(F)cc1	.	47*	5
COc1ccccc1-n1cnnc1SCC(=O)Nc1nc(C)c(Cl)cc1Cl	.	43*	5
CCn1c(SCC(=O)c2[nH]c(C)c(C(C)=O)c2C)nnc1-c1ccccc1	.	41*	-10
